Assay results pooled from the literature.

| Compound | species | matrix | route | dose | time | setting | concentration |
| --- | --- | --- | --- | --- | --- | --- | --- |
| Cc1nc2ccc(OCc3ccc(C(F)(F)F)cc3)cc2[nH]1 | male BALB/c mouse | brain | intravenous | 1 mg/kg | 72 h | – | 2.9 ng/g |
| CC(C)c1cc(C(=O)NCCN)c2cnn(C(C)C)c2n1 | female BALB/c mouse | plasma | intraperitoneal | 50 mg/kg | 1 h | – | 2860 ng/mL |
| Cc1ccc2c(c1)C(=O)[C@]1(O)CCN(c3ccc4nc(C)ccc4c3)C1=N2 | mouse | brain | subcutaneous | 10 mg/kg | 30 min | single dose | 3.7 µM |
| CC(C)(C)S(=O)(=O)c1cc2c(Nc3ccc4scnc4c3)ncnc2cc1OCCOP(=O)(O)O | BALB/c mouse | plasma | oral | 10 mg/kg | 30 min | – | 1150 ng/mL |
| CC(C)n1ncc2c(C(=O)NCC3(C)CNC3)cc(C3CC3)nc21 | female BALB/c mouse | plasma | intraperitoneal | 50 mg/kg | 4 h | – | 1230 ng/mL |
| CC1(C)NC(=O)N(c2ccc(F)c(Br)c2)C1=O | male Swiss mouse | plasma | oral | 100 mg/kg | 24 h | – | 12500 ng/mL |
| NCc1cc2c(cc1F)C(=O)N(C1CCC(=O)NC1=O)C2 (stereo not drawn) | male CD-1 mouse | plasma | oral | 10 mg/kg | 40.2 min | – | 85.3 ng/mL |
| O=C1CCC(N2Cc3cc(C4CCN(Cc5ccccc5)CC4)ccc3C2=O)C(=O)N1 (stereo not drawn) | male CD-1 mouse | plasma | intravenous | 1 mg/kg | 15 min | – | 136 ng/mL |
| CC1(C)NC(=O)N(c2ccc(F)c(S(C)(=O)=O)c2)C1=O | male Swiss mouse | plasma | oral | 100 mg/kg | 24 h | – | 130 ng/mL |
